Measurements from ChEMBL document CHEMBL1142175, “Activities of antimicrobial peptides and synergy with enrofloxacin against Mycoplasma pulmonis” (2007).
≈ marks a conversion by molar mass, not a printed value. Calls of active or inactive are those of the source. No cut-off for these calls is given here. Starred links: 1 amine or outer side, 2 acyl side, 3 side chain; linkers in the order of their positions; H or OH if unused. Positions of bridges follow the written chain, without caps; N, C: chain ends. Non-standard residues stand in square brackets, D forms with d. Residues, ends and D or L forms follow the SMILES beside them. X1 = CC(C)CCCCCCCCC[C@H](CC(=O)[*:1])O[*:2]; Orn = NCCC[C@H](N)C(=O)O

What was measured:
Mycoplasma pulmonis [1] = experiment: Antibacterial activity against 10^6 CFU/ml Mycoplasma pulmonis MpUR1.1 after 48 hrs; type: functional; conditions: Mycoplasmopsis pulmonis
Method in brief: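 Mycoplasmas seeded at 10^6 CFU/ml in Hayflick medium with 5% horse serum, with twofold serial drug dilutions (0.4 to 100 µM). Growth was followed by phenol red colour change. MIC was the lowest concentration giving complete growth inhibition at 48 h. Triplicate.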

Mycoplasma pulmonis [2] = experiment: Antibacterial activity against 10^6 CFU/ml growth-phase Mycoplasma pulmonis MpUR1.1 assessed as viable cell count after 2 hrs relative to control; type: functional; conditions: Mycoplasmopsis pulmonis
Method in brief: (§1)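 Time-kill on log-phase cells, about 10^6 CFU/ml in Hayflick broth, exposed to a single drug concentration at 37°C. Aliquots were taken at 1, 2 or 24 h, serially diluted and plated for viable counts. Counts were expressed as percent of the untreated culture. Values are the mean of two independent experiments.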

Mycoplasma pulmonis [3] = experiment: Antibacterial activity against 10^6 CFU/ml Mycoplasma pulmonis MpUR1.1 assessed as viable cell count after 2 hrs; type: functional; conditions: Mycoplasmopsis pulmonis
Method in brief: (§2)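 For bactericidal testing, cells were exposed to peptides for 2 h or enrofloxacin for 24 h, then plated on solid medium at 37°C under anaerobic conditions. Colonies were read after 4 to 5 days. MBC was the lowest concentration killing 99.9% of cells. Triplicate.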

Mycoplasma pulmonis [4] = experiment: Antibacterial activity against 10^6 CFU/ml log-phase Mycoplasma pulmonis MpUR1.1 assessed as viable cell count at 0.4 uM after 24 hrs relative to control; type: functional, Mycoplasmopsis pulmonis; method in brief: as §1
Mycoplasma pulmonis [5] = experiment: Antibacterial activity against 10^6 CFU/ml log-phase Mycoplasma pulmonis MpUR1.1 assessed as viable cell count at 0.4 uM after 1 hr relative to control; type: functional, Mycoplasmopsis pulmonis; method in brief: as §1
Mycoplasma pulmonis [6] = experiment: Ratio of MBC to MIC for Mycoplasma pulmonis MpUR1.1; type: functional, Mycoplasmopsis pulmonis
Method in brief: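 MIC came from broth microdilution at 10^6 CFU/ml in Hayflick medium with 5% horse serum. Twofold dilutions ran from 0.4 to 100 µM, with phenol red read-out at 48 h. MBC came from plating after exposure (peptides 2 h, enrofloxacin 24 h) on solid medium at 37°C under anaerobic conditions. MBC was the concentration killing 99.9% of cells, with colonies read at 4 to 5 days.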

Mycoplasma pulmonis [7] = experiment: Antibacterial activity against 10^6 CFU/ml log-phase Mycoplasma pulmonis MpUR1.1 assessed as viable cell count at 6.25 uM after 1 hr relative to control; type: functional, Mycoplasmopsis pulmonis; method in brief: as §1
Mycoplasma pulmonis [8] = experiment: Antibacterial activity against 10^6 CFU/ml log-phase Mycoplasma pulmonis MpUR1.1 assessed as viable cell count at 6.25 uM after 24 hrs relative to control; type: functional, Mycoplasmopsis pulmonis; method in brief: as §1
Mycoplasma pulmonis [9] = experiment: Antibacterial activity against 10^6 CFU/ml Mycoplasma pulmonis MpUR1.1 assessed as viable cell count after 24 hrs; type: functional; conditions: Mycoplasmopsis pulmonis; method in brief: as §2
Mycoplasma pulmonis [10] = experiment: Antibacterial activity against 10^6 CFU/ml log-phase Mycoplasma pulmonis MpUR1.1 assessed as viable cell count at 3.12 uM after 1 hr relative to control; type: functional, Mycoplasmopsis pulmonis; method in brief: as §1
Mycoplasma pulmonis [11] = experiment: Antibacterial activity against 10^6 CFU/ml log-phase Mycoplasma pulmonis MpUR1.1 assessed as viable cell count at 3.12 uM after 24 hrs relative to control; type: functional, Mycoplasmopsis pulmonis; method in brief: as §1
Mycoplasma pulmonis [12] = experiment: Antibacterial activity against 10^6 CFU/ml log-phase Mycoplasma pulmonis MpUR1.1 assessed as viable cell count at 25 uM after 1 hr relative to control; type: functional, Mycoplasmopsis pulmonis; method in brief: as §1
Mycoplasma pulmonis [13] = experiment: Antibacterial activity against 10^6 CFU/ml log-phase Mycoplasma pulmonis MpUR1.1 assessed as viable cell count at 25 uM after 24 hrs relative to control; type: functional, Mycoplasmopsis pulmonis; method in brief: as §1

Structure (SMILES) | MIC (Mycoplasma pulmonis [1]) [µg/mL] | Activity (Mycoplasma pulmonis [2]) | MBC (Mycoplasma pulmonis [3]) [µg/mL] | Activity (Mycoplasma pulmonis [4]) [%] | Activity (Mycoplasma pulmonis [5]) [%] | Ratio (Mycoplasma pulmonis [6]) | Activity (Mycoplasma pulmonis [7]) [%] | Activity (Mycoplasma pulmonis [8]) [%] | MBC (Mycoplasma pulmonis [9]) [µg/mL] | Activity (Mycoplasma pulmonis [10]) [%] | Activity (Mycoplasma pulmonis [11]) [%] | Activity (Mycoplasma pulmonis [12]) [%] | Activity (Mycoplasma pulmonis [13]) [%]
CC(=O)NC(C)(C)C(=O)N1CCC[C@H]1C(=O)NC(C)(C)C(=O)N[C@@H](C)C(=O)NC(C)(C)C(=O)N[C@@H](C)C(=O)N[C@@H](CCC(N)=O)C(=O)NC(C)(C)C(=O)N[C@H](C(=O)NC(C)(C)C(=O)NCC(=O)N[C@@H](CC(C)C)C(=O)NC(C)(C)C(=O)N1CCC[C@H]1C(=O)N[C@H](C(=O)NC(C)(C)C(=O)NC(C)(C)C(=O)N[C@@H](CCC(=O)O)C(=O)N[C@@H](CCC(N)=O)C(=O)N[C@H](CO)Cc1ccccc1)C(C)C)C(C)C [ALAMETHICIN] | 12.3 (≈ 6.26 µM) | Active | 49.1 (≈ 25 µM) | – | – | 2 | 31 | 0 | – | – | – | – | –
CCN1CCN(c2cc3c(cc2F)c(=O)c(C(=O)O)cn3C2CC2)CC1 [ENROFLOXACIN] | 0.14 (≈ 0.39 µM) | Active | – | 0.22 | 89 | 2 | – | – | 0.29 (≈ 0.807 µM) | – | – | – | –
CC(C)C[C@@H]1NC(=O)[C@H](CCCN)NC(=O)[C@H](C(C)C)NC(=O)[C@@H]2CCCN2C(=O)[C@@H](Cc2ccccc2)NC(=O)[C@H](CC(C)C)NC(=O)[C@H](CCCN)NC(=O)[C@H](C(C)C)NC(=O)[C@@H]2CCCN2C(=O)[C@@H](Cc2ccccc2)NC1=O [GRAMICIDIN S] (cyclo(L[dF]PV[Orn]L[dF]PV[Orn])) | 3.6 (≈ 3.15 µM) | Active | 7.1 (≈ 6.22 µM) | – | – | 2 | – | – | – | 98 | 0.16 | – | –

Now from value to compound, other results behind:

MIC (Mycoplasma pulmonis [1]) [µg/mL] | Structure (SMILES) | Activity (Mycoplasma pulmonis [2]) | MBC (Mycoplasma pulmonis [3]) [µg/mL] | Activity (Mycoplasma pulmonis [4]) [%] | Activity (Mycoplasma pulmonis [5]) [%] | Ratio (Mycoplasma pulmonis [6]) | Activity (Mycoplasma pulmonis [7]) [%] | Activity (Mycoplasma pulmonis [8]) [%] | MBC (Mycoplasma pulmonis [9]) [µg/mL] | Activity (Mycoplasma pulmonis [10]) [%] | Activity (Mycoplasma pulmonis [11]) [%] | Activity (Mycoplasma pulmonis [12]) [%] | Activity (Mycoplasma pulmonis [13]) [%]
0.26 (≈ 0.396 µM) | CCCCCC[C@H]1OC(=O)CNC(=O)[C@H]([C@H](C)O)NC(=O)[C@H](CO)NC(=O)[C@H]([C@H](C)CC)NC(=O)[C@H](CC(C)C)N(C)C(=O)[C@@H]1C | Active | 8.2 (≈ 12.5 µM) | 0.05 | 68 | 31 | – | – | – | – | – | – | –
25.9 (≈ 25 µM) | CC(C)CCCCCCCCC[C@@H]1CC(=O)N[C@@H](CCC(=O)O)C(=O)N[C@@H](CC(C)C)C(=O)N[C@H](CC(C)C)C(=O)N[C@@H](C(C)C)C(=O)N[C@@H](CC(=O)O)C(=O)N[C@H](CC(C)C)C(=O)N[C@@H](CC(C)C)C(=O)O1 [SURFACTIN] (EL[dL]VD[dL]L; linker N-C via X1) | Active | 104 (≈ 100 µM) | – | – | 2 | – | – | – | – | – | 43 | 0.08
